Data from ChEMBL document CHEMBL1153726, “Synthesis and anticancer activity of sclerophytin-inspired hydroisobenzofurans” (Bioorg Med Chem Lett, 2009).

What was measured:
SNB-75 = assay: Growth inhibition of human SNB75 cells at 10 uM after 96 hrs by MTT assay; format: functional; design: scale not given: the % may be the effect or the level left
MCF7 = assay: Growth inhibition of human MCF7 cells at 10 uM after 96 hrs by MTT assay; format: functional; design: scale not given: the % may be the effect or the level left
DU-145 = assay: Growth inhibition of human DU145 cells at 10 uM after 96 hrs by MTT assay; format: functional; design: scale not given: the % may be the effect or the level left
HCT-15 = assay: Growth inhibition of human HCT15 cells at 10 uM after 96 hrs by MTT assay; format: functional; design: scale not given: the % may be the effect or the level left
HT-29 = assay: Growth inhibition of human HT-29 cells at 10 uM after 96 hrs by MTT assay; format: functional; design: scale not given: the % may be the effect or the level left
SK-MEL-5 = assay: Growth inhibition of human SK-MEL-5 cells at 10 uM after 96 hrs by MTT assay; format: functional; design: scale not given: the % may be the effect or the level left
LOX IMVI = assay: Growth inhibition of human LOXIMVI cells at 10 uM after 96 hrs by MTT assay; format: functional; design: scale not given: the % may be the effect or the level left
RXF 393 = assay: Growth inhibition of human RXF393 cells at 10 uM after 96 hrs by MTT assay; format: functional; design: scale not given: the % may be the effect or the level left
OVCAR-3 = assay: Growth inhibition of human OVCAR-3 cells at 10 uM after 96 hrs by MTT assay; format: functional; design: scale not given: the % may be the effect or the level left
SF-268 = assay: Growth inhibition of human SF268 cells at 10 uM after 96 hrs by MTT assay; format: functional; design: scale not given: the % may be the effect or the level left
HCT-116 = assay: Growth inhibition of human HCT116 cells at 10 uM after 96 hrs by MTT assay; format: functional; design: scale not given: the % may be the effect or the level left
T47D = assay: Growth inhibition of human T47D cells at 10 uM after 96 hrs by MTT assay; format: functional; design: scale not given: the % may be the effect or the level left
SK-OV-3 = assay: Growth inhibition of human SKOV3 cells at 10 uM after 96 hrs by MTT assay; format: functional; design: scale not given: the % may be the effect or the level left
A549 = assay: Growth inhibition of human A549 cells at 10 uM after 96 hrs by MTT assay; format: functional; design: scale not given: the % may be the effect or the level left
KM12 = assay: Growth inhibition of human KM12 cells at 10 uM after 96 hrs by MTT assay; format: functional; design: scale not given: the % may be the effect or the level left
[1] = Growth inhibition of human RPMI8266 cells at 10 uM after 96 hrs by MTT assay; format: functional; design: scale not given: the % may be the effect or the level left
SK-MEL-28 = assay: Growth inhibition of human SK-MEL-28 cells at 10 uM after 96 hrs by MTT assay; format: functional; design: scale not given: the % may be the effect or the level left
OVCAR-5 = assay: Growth inhibition of human OVCAR5 cells at 10 uM after 96 hrs by MTT assay; format: functional; design: scale not given: the % may be the effect or the level left
SN12C = assay: Growth inhibition of human SN12C cells at 10 uM after 96 hrs by MTT assay; format: functional; design: scale not given: the % may be the effect or the level left
SR = assay: Growth inhibition of human SR cells at 10 uM after 96 hrs by MTT assay; format: functional; design: scale not given: the % may be the effect or the level left
NCI-H23 = assay: Growth inhibition of human NCI-H23 cells at 10 uM after 96 hrs by MTT assay; format: functional; design: scale not given: the % may be the effect or the level left
MOLT-4 = assay: Growth inhibition of human MOLT4 cells at 10 uM after 96 hrs by MTT assay; format: functional; design: scale not given: the % may be the effect or the level left
UO-31 = assay: Growth inhibition of human UO31 cells at 10 uM after 96 hrs by MTT assay; format: functional; design: scale not given: the % may be the effect or the level left
NCI-H522 = assay: Growth inhibition of human NCI-H522 cells at 10 uM after 96 hrs by MTT assay; format: functional; design: scale not given: the % may be the effect or the level left
HOP-92 = assay: Growth inhibition of human HOP92 cells at 10 uM after 96 hrs by MTT assay; format: functional; design: scale not given: the % may be the effect or the level left
MDA-MB-435 = assay: Growth inhibition of human MDA-MB-435 cells at 10 uM after 96 hrs by MTT assay; format: functional; design: scale not given: the % may be the effect or the level left
OVCAR-8 = assay: Growth inhibition of human OVCAR8 cells at 10 uM after 96 hrs by MTT assay; format: functional; design: scale not given: the % may be the effect or the level left
HL-60(TB) = assay: Growth inhibition of human HL-60(TB) cells at 10 uM after 96 hrs by MTT assay; format: functional; design: scale not given: the % may be the effect or the level left
SK-MEL-2 = assay: Growth inhibition of human SK-MEL-2 cells at 10 uM after 96 hrs by MTT assay; format: functional; design: scale not given: the % may be the effect or the level left
NCI-H460 = assay: Growth inhibition of human NCI-H460 cells at 10 uM after 96 hrs by MTT assay; format: functional; design: scale not given: the % may be the effect or the level left
K562 = assay: Growth inhibition of human K562 cells at 10 uM after 96 hrs by MTT assay; format: functional; design: scale not given: the % may be the effect or the level left
NCI-H226 = assay: Growth inhibition of human NCI-H226 cells at 10 uM after 96 hrs by MTT assay; format: functional; design: scale not given: the % may be the effect or the level left
PC-3 = assay: Growth inhibition of human PC3 cells at 10 uM after 96 hrs by MTT assay; format: functional; design: scale not given: the % may be the effect or the level left
SNB-19 = assay: Growth inhibition of human SNB19 cells at 10 uM after 96 hrs by MTT assay; format: functional; design: scale not given: the % may be the effect or the level left
SW-620 = assay: Growth inhibition of human SW620 cells at 10 uM after 96 hrs by MTT assay; format: functional; design: scale not given: the % may be the effect or the level left
[2] = Growth inhibition of human Hs 578T cells at 10 uM after 96 hrs by MTT assay; format: functional; design: scale not given: the % may be the effect or the level left
MDA-MB-231 = assay: Growth inhibition of human MDA-MB-231 cells at 10 uM after 96 hrs by MTT assay; format: functional; design: scale not given: the % may be the effect or the level left
EKVX = assay: Growth inhibition of human EKVX cells at 10 uM after 96 hrs by MTT assay; format: functional; design: scale not given: the % may be the effect or the level left
Malme-3M = assay: Growth inhibition of human MALME-3M cells at 10 uM after 96 hrs by MTT assay; format: functional; design: scale not given: the % may be the effect or the level left
SF-539 = assay: Growth inhibition of human SF539 cells at 10 uM after 96 hrs by MTT assay; format: functional; design: scale not given: the % may be the effect or the level left
COLO 205 = assay: Growth inhibition of human COLO205 cells at 10 uM after 96 hrs by MTT assay; format: functional; design: scale not given: the % may be the effect or the level left
M14 = assay: Growth inhibition of human M14 cells at 10 uM after 96 hrs by MTT assay; format: functional; design: scale not given: the % may be the effect or the level left
786-0 = assay: Growth inhibition of human 786-0 cells at 10 uM after 96 hrs by MTT assay; format: functional; design: scale not given: the % may be the effect or the level left
TK-10 = assay: Growth inhibition of human TK10 cells at 10 uM after 96 hrs by MTT assay; format: functional; design: scale not given: the % may be the effect or the level left
ACHN = assay: Growth inhibition of human ACHN cells at 10 uM after 96 hrs by MTT assay; format: functional; design: scale not given: the % may be the effect or the level left
OVCAR-4 = assay: Growth inhibition of human OVCAR4 cells at 10 uM after 96 hrs by MTT assay; format: functional; design: scale not given: the % may be the effect or the level left
NCI-H322M = assay: Growth inhibition of human NCI-H322M cells at 10 uM after 96 hrs by MTT assay; format: functional; design: scale not given: the % may be the effect or the level left
HOP-62 = assay: Growth inhibition of human HOP62 cells at 10 uM after 96 hrs by MTT assay; format: functional; design: scale not given: the % may be the effect or the level left
[3] = Antitumor activity against human KB3 cells after 96 hrs by MTT assay; format: functional, cell-based; conditions: KB3, 96 h
How it was run: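 Human KB-3 carcinoma cells exposed to increasing compound concentrations; viability read by MTT colorimetric assay after 96 h. Values are means of triplicate assays, expressed relative to untreated controls.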

MDA-MB-468 = assay: Growth inhibition of human MDA-MB-468 cells at 10 uM after 96 hrs by MTT assay; format: functional; design: scale not given: the % may be the effect or the level left
U-251 = assay: Growth inhibition of human U251 cells at 10 uM after 96 hrs by MTT assay; format: functional; design: scale not given: the % may be the effect or the level left
A498 = assay: Growth inhibition of human A498 cells at 10 uM after 96 hrs by MTT assay; format: functional; design: scale not given: the % may be the effect or the level left
IGROV-1 = assay: Growth inhibition of human IGROV1 cells at 10 uM after 96 hrs by MTT assay; format: functional; design: scale not given: the % may be the effect or the level left
NCI/ADR-RES = assay: Growth inhibition of human NCI/ADR-RES cells at 10 uM after 96 hrs by MTT assay; format: functional; design: scale not given: the % may be the effect or the level left
UACC-257 = assay: Growth inhibition of human UACC257 cells at 10 uM after 96 hrs by MTT assay; format: functional; design: scale not given: the % may be the effect or the level left
UACC-62 = assay: Growth inhibition of human UACC62 cells at 10 uM after 96 hrs by MTT assay; format: functional; design: scale not given: the % may be the effect or the level left
CCRF-CEM = assay: Growth inhibition of human CCRF-CEM cells at 10 uM after 96 hrs by MTT assay; format: functional; design: scale not given: the % may be the effect or the level left
HCC 2998 = assay: Growth inhibition of human HCC2998 cells at 10 uM after 96 hrs by MTT assay; format: functional; design: scale not given: the % may be the effect or the level left
BT-549 = assay: Growth inhibition of human BT549 cells at 10 uM after 96 hrs by MTT assay; format: functional; design: scale not given: the % may be the effect or the level left

C=C(C)[C@H]1CC=C(C)[C@@]2(O)[C@@H]1[C@H](c1ccc(Cl)cc1Cl)O[C@@H]2C(=O)OCC
Activity (SNB-75): 82.61%
Activity (MCF7): 104.98%
Activity (DU-145): 110.29%
Activity (HCT-15): 108.1%
Activity (HT-29): 93.83%
Activity (SK-MEL-5): 102.55%
Activity (LOX IMVI): 98%
Activity (RXF 393): 95.61%
Activity (OVCAR-3): 112.11%
Activity (SF-268): 100.46%
Activity (HCT-116): 84.08%
Activity (T47D): 94.32%
Activity (SK-OV-3): 98.68%
Activity (A549): 90.16%
Activity (KM12): 99.49%
Activity [1]: 106.77%
Activity (SK-MEL-28): 113.23%
Activity (OVCAR-5): 103.98%
Activity (SN12C): 98.08%
Activity (SR): 82.5%
Activity (NCI-H23): 97.89%
Activity (MOLT-4): 98.02%
Activity (UO-31): 90.72%
Activity (NCI-H522): 82.73%
Activity (HOP-92): 94.71%
Activity (MDA-MB-435): 107.24%
Activity (OVCAR-8): 94.44%
Activity (HL-60(TB)): 100.94%
Activity (SK-MEL-2): 106.54%
Activity (NCI-H460): 108.8%
Activity (K562): 79.96%
Activity (NCI-H226): 97.47%
Activity (PC-3): 99.33%
Activity (SNB-19): 87.9%
Activity (SW-620): 97.1%
Activity [2]: 100.26%
Activity (MDA-MB-231): 101.68%
Activity (EKVX): 104.39%
Activity (Malme-3M): 117.74%
Activity (SF-539): 100.6%
Activity (COLO 205): 122.22%
Activity (M14): 104.29%
Activity (786-0): 87.09%
Activity (TK-10): 119.56%
Activity (ACHN): 109.85%
Activity (OVCAR-4): 93.31%
Activity (NCI-H322M): 113.73%
Activity (HOP-62): 92.21%
IC50 [3]: 3 µM
Activity (MDA-MB-468): 94.32%
Activity (U-251): 103.59%
Activity (A498): 102.47%
Activity (IGROV-1): 82.34%
Activity (NCI/ADR-RES): 101.67%
Activity (UACC-257): 94.54%
Activity (UACC-62): 84.48%
Activity (CCRF-CEM): 98.31%
Activity (HCC 2998): 108.86%
Activity (BT-549): 139.44%

C=C(C)[C@H]1CC=C(C)[C@@]2(O)[C@@H]1[C@H](c1ccccc1Br)O[C@@H]2C(=O)O
IC50 [3]: > 100 µM

C=C(C)[C@H]1CC=C(C)C2=CO[C@@H](c3ccccc3Br)[C@@H]21
IC50 [3]: 4 µM

C=C(C)[C@H]1CC=C(C)[C@@]2(O)[C@@H]1[C@H](c1ccccc1Br)O[C@@H]2C(=O)OCC1CCCC1
IC50 [3]: > 100 µM

C=C(C)[C@H]1CC=C(C)[C@@]2(O)[C@@H]1[C@H](c1ccccc1Br)O[C@@H]2C(=O)OCC
IC50 [3]: 20 µM
